≈ marks a conversion by molar mass, not a printed value.
Columns and labels:
Klebsiella pneumoniae [1] = assay: Antibacterial activity against Klebsiella pneumoniae isolate assessed after 24 hrs by serial dilution method; assay type: functional
In short: (§1)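 Strains were subcultured twice on MHA at 37 °C overnight. Inoculum was diluted from McFarland 0.5 to 10^5 cfu/ml, giving 10^4 cfu/ml in wells. Solvent, medium and organism-only controls were included. Incubated 37 °C, humid chamber, 24 h, in triplicate. MIC = lowest concentration with no macroscopic growth.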

Pseudomonas aeruginosa [2] = assay: Antibacterial activity against Pseudomonas aeruginosa isolate assessed after 24 hrs by serial dilution method; assay type: functional; in short: as §1
Escherichia coli [3] = assay: Antibacterial activity against Escherichia coli isolate assessed after 24 hrs by serial dilution method; assay type: functional; in short: as §1
Bacillus subtilis [4] = assay: Antibacterial activity against Bacillus subtilis ATCC 6633 assessed after 24 hrs by serial dilution method; assay type: functional; conditions: ATCC 6633, 24 h; in short: as §1
Staphylococcus aureus [5] = assay: Antibacterial activity against Staphylococcus aureus ATCC 25923 assessed after 24 hrs by serial dilution method; assay type: functional; conditions: ATCC 25923, 24 h; in short: as §1
Candida albicans [6] = assay: Antifungal activity against Candida albicans ATCC 10231 assessed after 48 hrs by serial dilution method; assay type: functional; conditions: ATCC 10231, 48 h
In short: (§2)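 Broth microdilution per CLSI M27-A in RPMI-1640 with L-glutamine, MOPS-buffered pH 7, with 2-fold compound dilutions. Yeasts were subcultured twice on SDA at 35 °C for 24–48 h. Inoculum was diluted from McFarland 0.5 to 10^4 cfu/ml, giving 10^3 cfu/ml in wells. Incubated 35 °C, humid chamber, 48 h, in triplicate. MIC = lowest concentration with no macroscopic growth.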

Candida albicans [7] = assay: Antifungal activity against Candida albicans isolate assessed after 48 hrs by serial dilution method; assay type: functional; in short: as §2
Escherichia coli [8] = assay: Antibacterial activity against Escherichia coli ATCC assessed after 24 hrs by serial dilution method
Klebsiella pneumoniae [9] = assay: Antibacterial activity against Klebsiella pneumoniae RSHM 574 assessed after 24 hrs by serial dilution method
Bacillus subtilis [10] = assay: Antibacterial activity against drug-resistant Bacillus subtilis assessed after 24 hrs by serial dilution method
Pseudomonas aeruginosa [11] = assay: Antibacterial activity against Pseudomonas aeruginosa ATCC […] assessed after 24 hrs by serial dilution method
Staphylococcus aureus [12] = assay: Antibacterial activity against drug-resistant Staphylococcus aureus assessed after 24 hrs by serial dilution method

| Structure (SMILES) | MIC (Klebsiella pneumoniae [1]) [µg/mL] | MIC (Pseudomonas aeruginosa [2]) [µg/mL] | MIC (Escherichia coli [3]) [µg/mL] | MIC (Bacillus subtilis [4]) [µg/mL] | MIC (Staphylococcus aureus [5]) [µg/mL] | MIC (Candida albicans [6]) [µg/mL] | MIC (Candida albicans [7]) [µg/mL] | MIC (Escherichia coli [8]) [µg/mL] | MIC (Klebsiella pneumoniae [9]) [µg/mL] | MIC (Bacillus subtilis [10]) [µg/mL] | MIC (Pseudomonas aeruginosa [11]) [µg/mL] | MIC (Staphylococcus aureus [12]) [µg/mL] |
| --- | --- | --- | --- | --- | --- | --- | --- | --- | --- | --- | --- | --- |
| CCc1ccc(C(=O)Nc2cc(N)ccc2O)cc1 | 62.5 (≈ 244 µM) | 125 (≈ 488 µM) | 125 (≈ 488 µM) | 62.5 (≈ 244 µM) | 15.6 (≈ 60.9 µM) | 62.5 (≈ 244 µM) | 62.5 (≈ 244 µM) | 125 (≈ 488 µM) | 62.5 (≈ 244 µM) | 31.2 (≈ 122 µM) | 62.5 (≈ 244 µM) | 15.6 (≈ 60.9 µM) |
| Nc1ccc(NC(=O)c2ccc(F)cc2)c(O)c1 | 250 (≈ 1020 µM) | 250 (≈ 1020 µM) | 250 (≈ 1020 µM) | 125 (≈ 508 µM) | 62.5 (≈ 254 µM) | 125 (≈ 508 µM) | 125 (≈ 508 µM) | 250 (≈ 1020 µM) | 125 (≈ 508 µM) | 125 (≈ 508 µM) | 125 (≈ 508 µM) | 15.6 (≈ 63.4 µM) |
| Nc1ccc(NC(=O)Cc2ccc(F)cc2)c(O)c1 | 125 (≈ 480 µM) | 125 (≈ 480 µM) | 125 (≈ 480 µM) | 250 (≈ 961 µM) | 125 (≈ 480 µM) | 125 (≈ 480 µM) | 125 (≈ 480 µM) | 62.5 (≈ 240 µM) | 125 (≈ 480 µM) | 62.5 (≈ 240 µM) | 125 (≈ 480 µM) | 62.5 (≈ 240 µM) |
| CC1COc2c(N3CCN(C)CC3)c(F)cc3c(=O)c(C(=O)O)cn1c23 (stereo unspecified) [OFLOXACIN] | 64 (≈ 177 µM) | – | 32 (≈ 88.6 µM) | > 4100 | > 4100 | – | – | – | 64 (≈ 177 µM) | 32 (≈ 88.6 µM) | 8 (≈ 22.1 µM) | > 4100 |
| Nc1ccc(NC(=O)c2ccccc2)c(O)c1 | 250 (≈ 1100 µM) | 250 (≈ 1100 µM) | 125 (≈ 548 µM) | 62.5 (≈ 274 µM) | 125 (≈ 548 µM) | 62.5 (≈ 274 µM) | 62.5 (≈ 274 µM) | 125 (≈ 548 µM) | 125 (≈ 548 µM) | 62.5 (≈ 274 µM) | 125 (≈ 548 µM) | 15.6 (≈ 68.3 µM) |
| O=C(Nc1ccc([N+](=O)[O-])cc1O)c1ccc(Br)cc1 | 125 (≈ 371 µM) | 250 (≈ 742 µM) | 250 (≈ 742 µM) | 3.9 (≈ 11.6 µM) | 7.8 (≈ 23.1 µM) | 250 (≈ 742 µM) | 125 (≈ 371 µM) | 62.5 (≈ 185 µM) | 125 (≈ 371 µM) | 1.95 (≈ 5.78 µM) | 250 (≈ 742 µM) | 500 (≈ 1480 µM) |
| Cc1ccc(CC(=O)Nc2ccc([N+](=O)[O-])cc2O)cc1 | 250 (≈ 873 µM) | 250 (≈ 873 µM) | 250 (≈ 873 µM) | 125 (≈ 437 µM) | 250 (≈ 873 µM) | 62.5 (≈ 218 µM) | 250 (≈ 873 µM) | 125 (≈ 437 µM) | 125 (≈ 437 µM) | 250 (≈ 873 µM) | 250 (≈ 873 µM) | 500 (≈ 1750 µM) |
| C[C@@H]1[C@H](O)[C@@H](C)/C=C/C=C/C=C/C=C/C=C/C=C/C=C/[C@H](O[C@@H]2O[C@H](C)[C@@H](O)[C@H](N)[C@@H]2O)C[C@@H]2O[C@](O)(C[C@@H](O)C[C@@H](O)[C@H](O)CC[C@@H](O)C[C@@H](O)CC(=O)O[C@H]1C)C[C@H](O)[C@H]2C(=O)O [AMPHOTERICIN B] | – | – | – | – | – | – | 128 (≈ 139 µM) | – | – | – | – | – |
| OC(Cn1cncn1)(Cn1cncn1)c1ccc(F)cc1F [FLUCONAZOLE] | – | – | – | – | – | 4 (≈ 13.1 µM) | 512 (≈ 1670 µM) | – | – | – | – | – |
| Nc1ccc(NC(=O)Cc2ccc(Br)cc2)c(O)c1 | 125 (≈ 389 µM) | 250 (≈ 778 µM) | 125 (≈ 389 µM) | 125 (≈ 389 µM) | 125 (≈ 389 µM) | 125 (≈ 389 µM) | 250 (≈ 778 µM) | 125 (≈ 389 µM) | 125 (≈ 389 µM) | 125 (≈ 389 µM) | 250 (≈ 778 µM) | 31.2 (≈ 97.3 µM) |
| O=C(Nc1cc([N+](=O)[O-])ccc1O)c1ccccc1 | 250 (≈ 968 µM) | 250 (≈ 968 µM) | 250 (≈ 968 µM) | 7.8 (≈ 30.2 µM) | 31.2 (≈ 121 µM) | 125 (≈ 484 µM) | 250 (≈ 968 µM) | 125 (≈ 484 µM) | 125 (≈ 484 µM) | 62.5 (≈ 242 µM) | 125 (≈ 484 µM) | 15.6 (≈ 60.4 µM) |
| Cc1ccc(CC(=O)Nc2cc([N+](=O)[O-])ccc2O)cc1 | 250 (≈ 873 µM) | 250 (≈ 873 µM) | 250 (≈ 873 µM) | 15.6 (≈ 54.5 µM) | 250 (≈ 873 µM) | 250 (≈ 873 µM) | 250 (≈ 873 µM) | 125 (≈ 437 µM) | 125 (≈ 437 µM) | 62.5 (≈ 218 µM) | 125 (≈ 437 µM) | 125 (≈ 437 µM) |
| CCc1ccc(C(=O)Nc2ccc([N+](=O)[O-])cc2O)cc1 | 125 (≈ 437 µM) | 250 (≈ 873 µM) | 125 (≈ 437 µM) | 250 (≈ 873 µM) | 62.5 (≈ 218 µM) | 125 (≈ 437 µM) | 125 (≈ 437 µM) | 125 (≈ 437 µM) | 500 (≈ 1750 µM) | 15.6 (≈ 54.5 µM) | 250 (≈ 873 µM) | 125 (≈ 437 µM) |
